Source: ChEMBL document CHEMBL1126014, “New conformationally restricted 99mTc N2S2 complexes as myocardial perfusion imaging agents” (J Med Chem, 1992)

Tests used:
Rattus norvegicus [1] = assay: Biodistribution of the radiolabeled compound (2-5 uCi) in rat blood 15 mins after i.v. administration; assay type: ADME, organism-based; conditions: in vivo, iv, 0.25 h
Outline: (§1)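 Rats given the 99mTc complex iv. At set times, blood was drawn by cardiac puncture and the animals were killed at once by cardiectomy. Organs were excised, weighed and gamma-counted. Percent dose per organ was found by comparing tissue radioactivity with suitable dilutions of the injected dose.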

Rattus norvegicus [2] = assay: Biodistribution of the radiolabeled compound (2-5 uCi) in rat blood 65 mins after i.v. administration; assay type: ADME, organism-based; conditions: in vivo, iv; outline: as §1
Rattus norvegicus [3] = assay: Biodistribution of the radiolabeled compound (2-5 uCi) in rat brain 15 mins after i.v. administration; assay type: ADME, organism-based; conditions: in vivo, iv, 0.25 h; outline: as §1
Rattus norvegicus [4] = assay: Biodistribution of the radiolabeled compound (2-5 uCi) in rat brain 2 mins after i.v. administration; assay type: ADME, organism-based; conditions: in vivo, iv; outline: as §1
Rattus norvegicus [5] = assay: Biodistribution of the radiolabeled compound (2-5 uCi) in rat brain 65 mins after i.v. administration; assay type: ADME, organism-based; conditions: in vivo, iv; outline: as §1
Rattus norvegicus [6] = assay: Biodistribution of the radiolabeled compound (2-5 uCi) in rat heart 15 mins after i.v. administration; assay type: ADME, organism-based; conditions: in vivo, iv, 0.25 h; outline: as §1
Rattus norvegicus [7] = assay: Biodistribution of the radiolabeled compound (2-5 uCi) in rat heart 2 mins after i.v. administration; assay type: ADME, organism-based; conditions: in vivo, iv; outline: as §1
Rattus norvegicus [8] = assay: Biodistribution of the radiolabeled compound (2-5 uCi) in rat heart 65 mins after i.v. administration; assay type: ADME, organism-based; conditions: in vivo, iv; outline: as §1
Rattus norvegicus [9] = assay: Biodistribution of the radiolabeled compound (2-5 uCi) in rat kidney 15 mins after i.v. administration; assay type: ADME, organism-based; conditions: in vivo, iv, 0.25 h; outline: as §1
Rattus norvegicus [10] = assay: Biodistribution of the radiolabeled compound (2-5 uCi) in rat kidney 2 mins after i.v. administration; assay type: ADME, organism-based; conditions: in vivo, iv; outline: as §1
Rattus norvegicus [11] = assay: Biodistribution of the radiolabeled compound (2-5 uCi) in rat kidney 65 mins after i.v. administration; assay type: ADME, organism-based; conditions: in vivo, iv; outline: as §1
Rattus norvegicus [12] = assay: Biodistribution of the radiolabeled compound (2-5 uCi) in rat liver 15 mins after i.v. administration; assay type: ADME, organism-based; conditions: in vivo, iv, 0.25 h; outline: as §1
Rattus norvegicus [13] = assay: Biodistribution of the radiolabeled compound (2-5 uCi) in rat liver 2 mins after i.v. administration; assay type: ADME, organism-based; conditions: in vivo, iv; outline: as §1
Rattus norvegicus [14] = assay: Biodistribution of the radiolabeled compound (2-5 uCi) in rat liver 65 mins after i.v. administration; assay type: ADME, organism-based; conditions: in vivo, iv; outline: as §1
Rattus norvegicus [15] = assay: Biodistribution of the radiolabeled compound (2-5 uCi) in rat lung 15 mins after i.v. administration; assay type: ADME, organism-based; conditions: in vivo, iv, 0.25 h; outline: as §1
Rattus norvegicus [16] = assay: Biodistribution of the radiolabeled compound (2-5 uCi) in rat lung 2 mins after i.v. administration; assay type: ADME, organism-based; conditions: in vivo, iv; outline: as §1
Rattus norvegicus [17] = assay: Biodistribution of the radiolabeled compound (2-5 uCi) in rat lung 65 mins after i.v. administration; assay type: ADME, organism-based; conditions: in vivo, iv; outline: as §1
Rattus norvegicus [18] = assay: Biodistribution of the radiolabeled compound (2-5 uCi) in rat muscle 15 mins after i.v. administration; assay type: ADME, organism-based, Muscle tissue; conditions: in vivo, iv, 0.25 h; outline: as §1
Rattus norvegicus [19] = assay: Biodistribution of the radiolabeled compound (2-5 uCi) in rat muscle 2 mins after i.v. administration; assay type: ADME, organism-based, Muscle tissue; conditions: in vivo, iv; outline: as §1
Rattus norvegicus [20] = assay: Biodistribution of the radiolabeled compound (2-5 uCi) in rat skin 15 mins after i.v. administration; assay type: ADME, organism-based, Zone of skin; conditions: in vivo, iv, 0.25 h; outline: as §1
Rattus norvegicus [21] = assay: Biodistribution of the radiolabeled compound (2-5 uCi) in rat skin 2 mins after i.v. administration; assay type: ADME, organism-based, Zone of skin; conditions: in vivo, iv; outline: as §1
Rattus norvegicus [22] = assay: Biodistribution of the radiolabeled compound (2-5 uCi) in rat skin 65 mins after i.v. administration; assay type: ADME, organism-based, Zone of skin; conditions: in vivo, iv; outline: as §1
Rattus norvegicus [23] = assay: Biodistribution of the radiolabeled compound (2-5 uCi) in rat spleen 15 mins after i.v. administration; assay type: ADME, organism-based; conditions: in vivo, iv, 0.25 h; outline: as §1
Rattus norvegicus [24] = assay: Biodistribution of the radiolabeled compound (2-5 uCi) in rat spleen 2 mins after i.v. administration; assay type: ADME, organism-based; conditions: in vivo, iv; outline: as §1
Rattus norvegicus [25] = assay: Biodistribution of the radiolabeled compound (2-5 uCi) in rat spleen 65 mins after i.v. administration; assay type: ADME, organism-based; conditions: in vivo, iv; outline: as §1
[26] = Partition coefficient in buffer containing 0.1 M NH4PF6; assay type: ADME; conditions: octanol/water
Outline: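 The 99mTc complex was mixed with 3 g each of 1-octanol and 50 mM phosphate buffer pH 7.4 containing 0.1 M NH4PF6. Tubes were vortexed three times for 1 min at room temperature and centrifuged 5 min. Weighed samples of each layer were gamma-counted. PC = counts per gram in octanol / counts per gram in aqueous.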

[27] = Partition coefficient in buffer containing 0.1 M NaCl; assay type: ADME; conditions: octanol/water
Outline: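 Octanol/buffer partition: the 99mTc complex was shaken with 3 g 1-octanol plus 3 g 50 mM phosphate pH 7.4 containing 0.1 M NaCl. Vortexing was 3 × 1 min at room temperature, followed by 5 min centrifugation. Weighed samples from both layers were gamma-counted. Ratio = octanol counts/g over aqueous counts/g.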

Rattus norvegicus [28] = assay: Biodistribution of the radiolabeled compound (2-5 uCi) in rat blood 2 mins after i.v. administration; assay type: ADME, organism-based; conditions: in vivo, iv; outline: as §1
Rattus norvegicus [29] = assay: Biodistribution of the radiolabeled compound (2-5 uCi) in rat muscle 65 mins after i.v. administration; assay type: ADME, organism-based, Muscle tissue; conditions: in vivo, iv; outline: as §1
Rattus norvegicus [30] = assay: Heart/blood ratio of the radiolabeled compound (2-5 uCi) in rat 15 mins after i.v. administration; conditions: in vivo, iv, 0.25 h
Rattus norvegicus [31] = assay: Heart by blood ratio of the radiolabeled compound (2-5 uCi) in rat 2 mins after i.v. administration; conditions: in vivo, iv
Rattus norvegicus [32] = assay: Heart by blood ratio of the radiolabeled compound (2-5 uCi) in rat 65 mins after i.v. administration; conditions: in vivo, iv

Biodistribution (Rattus norvegicus [1]) [dose/organ %] | Biodistribution (Rattus norvegicus [2]) [dose/organ %] | Biodistribution (Rattus norvegicus [3]) [dose/organ %] | Biodistribution (Rattus norvegicus [4]) [dose/organ %] | Biodistribution (Rattus norvegicus [5]) [dose/organ %] | Biodistribution (Rattus norvegicus [6]) [dose/organ %] | Biodistribution (Rattus norvegicus [7]) [dose/organ %] | Biodistribution (Rattus norvegicus [8]) [dose/organ %] | Biodistribution (Rattus norvegicus [9]) [dose/organ %] | Biodistribution (Rattus norvegicus [10]) [dose/organ %] | Biodistribution (Rattus norvegicus [11]) [dose/organ %] | Biodistribution (Rattus norvegicus [12]) [dose/organ %] | Biodistribution (Rattus norvegicus [13]) [dose/organ %] | Biodistribution (Rattus norvegicus [14]) [dose/organ %] | Biodistribution (Rattus norvegicus [15]) [dose/organ %] | Biodistribution (Rattus norvegicus [16]) [dose/organ %] | Biodistribution (Rattus norvegicus [17]) [dose/organ %] | Biodistribution (Rattus norvegicus [18]) [dose/organ %] | Biodistribution (Rattus norvegicus [19]) [dose/organ %] | Biodistribution (Rattus norvegicus [20]) [dose/organ %] | Structure (SMILES) | further results
1.14 | 0.77 | 0.01 | 0.04 | 0.007 | 0.38 | 0.42 | 0.37 | 15.9 | 19.37 | 4.26 | 27.48 | 25.92 | 15.23 | 0.28 | 0.56 | 0.23 | 6.98 | 9.08 | 5.16 | CC(C)(S)CN1CCCN(CC(C)(C)S)CC1 | Biodistribution (Rattus norvegicus [21]): 7.45 dose/organ %; Biodistribution (Rattus norvegicus [22]): 6.8 dose/organ %; Biodistribution (Rattus norvegicus [23]): 0.26 dose/organ %; Biodistribution (Rattus norvegicus [24]): 0.41 dose/organ %; Biodistribution (Rattus norvegicus [25]): 0.22 dose/organ %; Partition coefficient [26]: 11.5; Partition coefficient [27]: 1.19; Biodistribution (Rattus norvegicus [28]): 3.57 dose/organ %; Biodistribution (Rattus norvegicus [29]): 8.66 dose/organ %; heart/blood ratio (Rattus norvegicus [30]): 3.33; heart/blood ratio (Rattus norvegicus [31]): 1.18; heart/blood ratio (Rattus norvegicus [32]): 4.8
2 | 0.7 | 0.01 | 0.03 | 0.003 | 0.1 | 0.21 | 0.07 | 9.43 | 15.71 | 1.09 | 29.63 | 31.81 | 20.2 | 0.23 | 0.62 | 0.12 | 10.12 | 10.67 | 14.13 | CC(C)(S)CN1CCN(CC(C)(C)S)CC1 | Biodistribution (Rattus norvegicus [21]): 6.65 dose/organ %; Biodistribution (Rattus norvegicus [22]): 7.13 dose/organ %; Biodistribution (Rattus norvegicus [23]): 0.25 dose/organ %; Biodistribution (Rattus norvegicus [24]): 0.57 dose/organ %; Biodistribution (Rattus norvegicus [25]): 0.08 dose/organ %; Partition coefficient [26]: 10.75; Partition coefficient [27]: 1.09; Biodistribution (Rattus norvegicus [28]): 7.16 dose/organ %; Biodistribution (Rattus norvegicus [29]): 5.06 dose/organ %; heart/blood ratio (Rattus norvegicus [30]): 0.5; heart/blood ratio (Rattus norvegicus [31]): 0.29; heart/blood ratio (Rattus norvegicus [32]): 1
